Our source for the GI50 values is ChEMBL document CHEMBL3596100, “The synthesis and biological activity of novel anthracenone-pyranones and anthracenone-furans” (Bioorg Med Chem, 2015).

The test system of one assay is HT-29. Nature of the assay: Growth inhibition of human HT-29 cells after 72 hrs by MTT assay. The format is functional. The note with it: HT-29, 72 h. An outline of the steps: (§1)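 Cells kept in DMEM with 10% FBS, glutamine, penicillin/streptomycin at 37 °C, 5% CO2; plated in duplicate at 2500–4000 cells/well, dosed 24 h later during log growth. After 72 h drug exposure, MTT read at 540 nm. […] Assays in triplicate, standard error reported.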
In general terms: Tetrazolium dyes change colour on reduction, which living cells bring about.

Assay [1] is described as follows: Growth inhibition of human U87 cells after 72 hrs by MTT assay. The format is functional, U-87MG ATCC. The note with it: U-87 MG. An outline of the steps: as §1
In a further assay the test system is MCF7. Put plainly: Growth inhibition of human MCF7 cells after 72 hrs by MTT assay. Format: functional. To be noted: MCF7, 72 h. Summed up: as §1
A further assay relates to A2780. Nature of the assay: Growth inhibition of human A2780 cells after 72 hrs by MTT assay. The note with it: A2780, 72 h. The format is functional. An outline of the steps: as §1
The nature of assay [2]: Growth inhibition of human H460 cells after 72 hrs by MTT assay. Format: functional. To be noted: NCI-H460, 72 h. Summed up: as §1
A further assay relates to A-431. Put plainly: Growth inhibition of human A431 cells after 72 hrs by MTT assay. The format is functional. The note with it: A-431, 72 h. An outline of the steps: as §1
Another assay deals with DU-145. Put plainly: Growth inhibition of human DU145 cells after 72 hrs by MTT assay. The format is functional. To be noted: DU-145, 72 h. An outline of the steps: as §1
Assay [3] is described as follows: Growth inhibition of human BE(2)-C cells after 72 hrs by MTT assay. Format: functional. An outline of the steps: as §1
The nature of assay [4]: Growth inhibition of human SJ-G2 cells after 72 hrs by MTT assay. Format: functional. To be noted: SJ-G2, 72 h. An outline of the steps:
as §1

A short description of assay [5]: Growth inhibition of human MIA cells after 72 hrs by MTT assay. The format is functional. Summed up: as §1
Assay [6] is described as follows: Growth inhibition of mouse SMA cells after 72 hrs by MTT assay. The format is functional. Summed up:
as §1

SMILES strings stand for the structures.

For `CCCc1cc2c(C)cc3c(c2o1)C(=O)c1c(O)cccc1C3=O`, the GI50 was 1.2 µM with HT-29; 6.6 µM in [1]; 2.2 µM in the assay with MCF7; 1.5 µM with A2780; 3.1 µM in assay [2]; 2.3 µM with A-431. Further, the GI50 in the assay on DU-145 is 0.86 µM; in assay [3] it was 0.88 µM; in [4], 1 µM; in assay [5] it was 1.7 µM; in assay [6] it was 1.3 µM.

As to `Cc1cc2c(c3oc(=O)c(C(C)(C)O)cc13)C(=O)c1c(OC(C)C)cccc1C2=O`, the GI50 in the assay on HT-29 was determined as 30 µM; in assay [1], 30 µM; in the assay with MCF7, 20 µM; with A2780, 28 µM; in [2], 22 µM; in the assay with A-431 it was 19 µM. In addition, the GI50 in the assay on DU-145 was 40 µM; in assay [3], 27 µM; in assay [4], 14 µM; in assay [5], 23 µM; in [6] it was 30 µM.

Turning to `C=C(C)c1cc(=O)c2c(C)cc3c(c2o1)C(=O)c1c(O)cccc1C3=O`, the GI50 stood at 1.6 µM in the assay on HT-29; 3.4 µM in [1]; 1.4 µM in the assay on MCF7; 1.6 µM in the assay with A2780; 3.9 µM in [2]; 1.8 µM with A-431. For the same compound, the GI50 with DU-145 is 1.5 µM; in assay [3], 5.9 µM; in assay [4], 4.7 µM; in [5], 2 µM; in [6], 1.7 µM.

In the case of `CCC(C)(OCc1ccccc1)c1cc2c(C)cc3c(c2oc1=O)C(=O)c1c(O)cccc1C3=O` (centres undefined), the GI50 turned out to be 5.6 µM in the assay on HT-29; 14 µM in [1]; 5.3 µM in the assay with MCF7; 7 µM with A2780; 5.1 µM in assay [2]; 4 µM in the assay with A-431. Also, the GI50 with DU-145 stood at 8.8 µM; in assay [3], 6.7 µM; in assay [4], 3.9 µM; in assay [5] it was 3.9 µM; in [6], 6.1 µM.

As to `Cc1cc2c(c3oc(=O)c(CCCCl)cc13)C(=O)c1c(OC(C)C)cccc1C2=O`, the concentration for 50% growth inhibition (GI50) in the assay with HT-29 was found to be 15 µM; in assay [1] it was 16 µM; with MCF7, 19 µM; in the assay with A2780, 21 µM; in assay [2] it was 19 µM; with A-431, 17 µM. The GI50 worked out at 20 µM in the assay on DU-145; 33 µM in [3]; 15 µM in [4]; 20 µM in assay [5]; 19 µM in [6].

For the compound `Cc1cc2c(c3oc(=O)c(CCCC#N)cc13)C(=O)c1c(O)cccc1C2=O`, the GI50 was 14 µM in the assay on HT-29; 11 µM in [1]; 12 µM in the assay on MCF7; 10 µM with A2780; 9 µM in assay [2]; 12 µM in the assay on A-431. Also, the GI50 in the assay on DU-145 turned out to be 3.2 µM; in assay [3], 11 µM; in assay [4], 22 µM; in [5] it was 15 µM; in assay [6], 9.8 µM.

For `Cc1cc2c(c3oc(CCCCl)cc13)C(=O)c1c(O)cccc1C2=O`, the 50% growth inhibitory concentration (GI50) amounted to 1.9 µM in the assay on HT-29; 0.97 µM in assay [1]; 0.66 µM with MCF7; 0.45 µM in the assay with A2780; 1.9 µM in [2]; 0.59 µM in the assay with A-431. The GI50 came out at 0.44 µM with DU-145; 0.38 µM in [3]; 37 µM in assay [4]; 0.55 µM in assay [5]; 0.69 µM in [6].

For the compound `Cc1cc2c(c3oc(=O)c([Si](C)(C)C)cc13)C(=O)c1c(OC(C)C)cccc1C2=O`, the GI50 was found to be 11 µM in the assay on HT-29; 19 µM in assay [1]; 13 µM with MCF7; 13 µM with A2780; 21 µM in [2]; 19 µM in the assay on A-431. Also, the GI50 with DU-145 was 27 µM; in assay [3], 28 µM; in [4] it was 14 µM; in assay [5], 11 µM; in assay [6], 11 µM.

With `Cc1cc2c(c3oc(C(C)O)cc13)C(=O)c1c(O)cccc1C2=O` (centres undefined), the GI50 with HT-29 was determined as 13 µM; in assay [1], 20 µM; in the assay on MCF7 it was 21 µM; with A2780, 7.3 µM; in [2] it was 17 µM; in the assay on A-431 it was 9 µM. Besides, the GI50 came to 28 µM in the assay with DU-145; 19 µM in [3]; 17 µM in assay [4]; 15 µM in assay [5]; 12 µM in assay [6].

As for `CCC(C)(O)c1cc2c(C)cc3c(c2oc1=O)C(=O)c1c(OC(C)C)cccc1C3=O` (centres undefined), the GI50 turned out to be 11 µM in the assay with HT-29; 25 µM in assay [1]; 16 µM with MCF7; 19 µM in the assay with A2780; 16 µM in [2]; 15 µM in the assay on A-431. Moreover, the GI50 came out at 26 µM in the assay on DU-145; 22 µM in assay [3]; 9 µM in [4]; 14 µM in assay [5]; 23 µM in assay [6].

As to `CCCc1cc(=O)c2c(C)cc3c(c2o1)C(=O)c1c(O)cccc1C3=O`, the GI50 in the assay on HT-29 came out at 3.2 µM; in assay [1], 2.8 µM; in the assay with MCF7, 1.8 µM; with A2780 it was 2.4 µM; in assay [2], 1.4 µM; in the assay with A-431, 1.6 µM. Also, the GI50 in the assay with DU-145 worked out at 1.2 µM; in [3] it was 1.8 µM; in [4], 1.7 µM; in [5] it was 1.7 µM; in [6], 1.5 µM.

`CCCCCC(=O)c1cc2c(C)cc3c(c2o1)C(=O)c1c(OC(C)C)cccc1C3=O`: the GI50 was 0.88 µM in the assay on HT-29; 4.2 µM in assay [1]; 2 µM with MCF7; 2.3 µM in the assay on A2780; 6.8 µM in [2]; 1.4 µM in the assay on A-431. The GI50 in the assay with DU-145 turned out to be 0.85 µM; in assay [3], 0.75 µM; in assay [4], 4.2 µM; in [5], 1.1 µM; in [6], 1.8 µM.

Regarding `Cc1cc2c(c3oc(CCCC#N)cc13)C(=O)c1c(OC(C)C)cccc1C2=O`, the GI50 in the assay on HT-29 is 11 µM; in assay [1], 6.1 µM; with MCF7, 5.9 µM; with A2780 it was 6.4 µM; in assay [2], 9.4 µM; in the assay on A-431, 9.8 µM. In addition, the GI50 is 7.7 µM with DU-145; 23 µM in assay [3]; 8.4 µM in assay [4]; 10 µM in assay [5]; 10 µM in [6].

`CCCCc1cc(=O)oc2c3c(cc(C)c12)C(=O)c1cccc(OC(C)C)c1C3=O`: the GI50 with HT-29 was 18 µM; in assay [1], 14 µM; in the assay with MCF7, 15 µM; in the assay with A2780, 9.5 µM; in assay [2], 19 µM; with A-431, 20 µM. Also, the GI50 in the assay with DU-145 came out at 11 µM; in [3], 13 µM; in [4], 13 µM; in [5], 13 µM; in [6], 12 µM.

For `CCCc1cc(=O)c2c(C)cc3c(c2o1)C(=O)c1c(OC)cccc1C3=O`, the GI50 in the assay on HT-29 was found to be 5.5 µM; in assay [1], 6.4 µM; in the assay with MCF7, 6.4 µM; in the assay on A2780 it was 6.4 µM; in [2], 5.3 µM; in the assay with A-431 it was 6.6 µM. Further, the GI50 in the assay with DU-145 came to 5.3 µM; in [3] it was 6.1 µM; in assay [4] it was 5.3 µM; in assay [5] it was 7.1 µM; in [6], 6 µM.

`Cc1cc2c(c3oc(CCCCl)cc13)C(=O)c1c(OC(C)C)cccc1C2=O`: the GI50 is 18 µM in the assay with HT-29; 18 µM in [1]; 13 µM with MCF7; 11 µM in the assay with A2780; 27 µM in [2]; 23 µM in the assay with A-431. In addition, the GI50 in the assay on DU-145 was determined as 25 µM; in assay [3], 43 µM; in assay [4], 25 µM; in [5], 34 µM; in [6], 22 µM.

For `CC(=O)c1cc2c(C)cc3c(c2o1)C(=O)c1c(O)cccc1C3=O`, the GI50 with HT-29 is 4.7 µM; in [1], 5.5 µM; in the assay on MCF7 it was 2.1 µM; in the assay with A2780 it was 2 µM; in assay [2] it was 9.6 µM; in the assay with A-431, 4.8 µM. Moreover, the GI50 is 2 µM in the assay with DU-145; 2.9 µM in [3]; 1.8 µM in [4]; 9.5 µM in assay [5]; 1.5 µM in assay [6].

As to `CCc1cc(=O)c2c(C)cc3c(c2o1)C(=O)c1c(OC)cccc1C3=O`, the GI50 in the assay with HT-29 came out at 4.5 µM; in assay [1], 14 µM; with MCF7, 4.1 µM; with A2780, 5.3 µM; in assay [2], 4.8 µM; in the assay with A-431 it was 5.7 µM. Besides, the GI50 worked out at 4.8 µM with DU-145; 4.1 µM in assay [3]; 4.3 µM in [4]; 5.4 µM in assay [5]; 6.5 µM in assay [6].

Take `Cc1cc2c(c3oc(C(=O)c4ccccc4)cc13)C(=O)c1c(OC(C)C)cccc1C2=O`: the GI50 was 1.4 µM in the assay on HT-29; 2.3 µM in assay [1]; 1.1 µM with MCF7; 2.1 µM in the assay with A2780; 2.9 µM in assay [2]; 1.77 µM with A-431. Also, the GI50 in the assay with DU-145 stood at 0.95 µM; in [3], 0.83 µM; in assay [4], 36 µM; in assay [5] it was 1.7 µM; in [6], 2.2 µM.

A word on the GI50: it is the concentration giving 50% growth inhibition.
